Hits are enriched below; roughly 4.5% of the tested compounds scored in any of these assays.
RGS4 pot – RGS4 potentiators or activators, primary screen, cell-based, HEK293 M3R inducible RGS4, calcium flux; carbachol calcium flux Fluo4; stronger effect = lower value; B-score at 10 µM; hit rate 0.92% among 310,000;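 active = B-score of the integrated calcium signal more than 4 SD below the library mean, with starting fluorescence not abnormally high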;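 note: negative B-score means reduced calcium response which marks RGS4 activation or potentiation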
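test system = HEK293 cells with stable M3R and inducible RGS4 | schedule = recording 10 s baseline at 1 Hz, 100 s post-agonist | technique = Fluo4-AM (2 µM) calcium-flux fluorescence, kinetic read | measure = Agonist-evoked peak-minus-minimum fluorescence over baseline, integrated ratio, B score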
PHOSPHO1 block – PubChem AID 1565 | recombinant PHOSPHO1, absorbance phosphatase assay | hit rate 1.1% among 290,000 | Phosphoethanolamine/phosphocholine phosphatase (Homo sapiens), Q8TCT1 | inhibition, % at 13.3 µM; in the data active = inhibition above about 60%
Target sequence (Q8TCT1 whole entry, looked up): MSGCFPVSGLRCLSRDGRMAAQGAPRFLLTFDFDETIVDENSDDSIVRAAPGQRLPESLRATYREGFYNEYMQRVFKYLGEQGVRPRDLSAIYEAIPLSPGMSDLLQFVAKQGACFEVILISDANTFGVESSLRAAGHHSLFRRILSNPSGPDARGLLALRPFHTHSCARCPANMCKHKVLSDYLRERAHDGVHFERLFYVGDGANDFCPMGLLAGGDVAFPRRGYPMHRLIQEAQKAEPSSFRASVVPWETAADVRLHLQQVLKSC
RGS4 inh – RGS4 inhibitors, primary screen, cell-based, HEK293 M3R inducible RGS4, calcium flux | Regulator of G-protein signaling 4 (Homo sapiens), P49798 | Fluo-4 calcium flux; stronger effect = higher value; triggered by carbachol at its EC20 | B-score at 10 µM | hit rate 0.45% among 310,000;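 active = B-score, a plate-corrected calcium signal, over three deviations above library mean, with baseline fluorescence within five deviations of library mean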;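 note: RGS4 expression induced by doxycycline in cells with stable M3 receptor; B-score is computed from the integrated fluorescence ratio over baseline after carbachol; higher B-score means a larger calcium signal and so more RGS4 inhibition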
MrgX1 agonist – agonists of human MrgX1 receptor, primary screen, HEK293 cells, Fluo-4 calcium flux; Fluo-4 calcium fluorescence, agonist mode; stronger effect = higher value; B-score at 10 µM; hit rate 0.44% among 310,000;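 active = calcium response B-score plate-corrected fluorescence ratio at least 3 library SD, with starting fluorescence B-score inside 5 SD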
Target sequence (Q96LB2 whole entry, looked up): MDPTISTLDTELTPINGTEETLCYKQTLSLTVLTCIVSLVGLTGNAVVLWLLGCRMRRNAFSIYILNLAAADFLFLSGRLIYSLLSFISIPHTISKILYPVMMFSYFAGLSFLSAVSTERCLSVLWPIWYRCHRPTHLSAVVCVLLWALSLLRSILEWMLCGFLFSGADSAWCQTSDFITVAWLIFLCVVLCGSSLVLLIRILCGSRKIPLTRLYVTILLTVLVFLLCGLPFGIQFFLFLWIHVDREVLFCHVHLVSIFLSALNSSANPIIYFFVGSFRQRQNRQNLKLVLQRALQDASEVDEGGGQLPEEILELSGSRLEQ
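System: HEK293 cells stably expressing human MrgX1 receptor; Dosing: test compound in the initial addition of three; Schedule: overnight plating, then 30 min 37 °C plus 30 min room-temperature dye loading; Detection: kinetic calcium dye fluorescence, Fluo-4 NW; Controls: per-plate positive and negative controls for Z′ factor.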
MrgX1 antagonist – antagonists of human MrgX1 receptor, primary screen, HEK293 cells, Fluo-4 calcium flux. hit rate 1.3% among 310,000. B-score at 10 µM. BAM8-22 antagonism; stronger effect = lower value. Mas-related G-protein coupled receptor member X1 (Homo sapiens), Q96LB2;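 active = calcium-response B-score plate-corrected more than 3 library SD below zero, starting fluorescence within 5 deviations, no agonist response on first addition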;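 note: peak minus trough fluorescence over baseline after final BAM8-22 challenge near maximal dose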
MrgX1 PAM – positive allosteric modulators of MrgX1, primary screen, HEK293 cells, Fluo-4 calcium flux; Mas-related G-protein coupled receptor member X1 (Homo sapiens), Q96LB2; FDSS; stronger effect = higher value; B-score at 10 µM; hit rate 0.63% among 310,000;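 active = plate-corrected calcium response at least 3 library SD above typical, normal starting fluorescence, not activating the receptor alone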;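 note: compound read alongside a low EC10 to EC30 dose of BAM8-22 agonist; peak minus trough fluorescence over baseline measured at the second addition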
An asterisk follows results filed as active; i = inactive; nt = no result shown.

SMILES	RGS4 pot	PHOSPHO1 block	RGS4 inh	MrgX1 agonist	MrgX1 antagonist	MrgX1 PAM
O=C(Nc1ccc(F)cc1)c1ccccc1NS(=O)(=O)N1CCCC1	i	27	i	i	i	i
CCNc1nc(NCC)n2c(SCC(=O)Nc3ccccc3C(F)(F)F)nnc2n1	i	nt	i	i	i	i
COc1ccc(NC(=O)c2cccc(C#N)c2)cc1NS(=O)(=O)c1ccc(F)cc1	i	3	i	i	i	i
Cc1ccc(-c2c(C#N)c(N)nc3c2CCCC3)o1	i	-8	i	i	i	i
COc1ccc2c(c1)C=C(CN1CCN(C3CCCC3)C(CCO)C1)CO2 (stereo not drawn)	-7*	24	i	i	i	i
C[C@H]1c2cccc(O)c2C(O)=C2C(=O)[C@]3(O)C(O)=C(C(N)=O)C(=O)[C@@H](N(C)C)C3[C@@H](O)C21 (stereo partly drawn)	i	nt	i	i	-6.8*	i
CC(C)COc1ccc(C(=O)CCN2CCCCC2)cc1	i	11	i	i	i	i
NS(=O)(=O)c1ccc(CCNCc2ccccc2OCc2ccc(Cl)cc2)cc1	i	-6	i	i	-7.2*	i
CC(C)c1ccc(C2C3CSCC=C3C(C#N)=C(N)C2(C#N)C#N)cc1 (stereo not drawn)	-8.7*	19	i	i	i	i
CCCc1cc(C(=O)NNC(=S)NC(C)c2ccccc2)cs1 (stereo not drawn)	i	83*	i	i	i	i
O=c1ccc(-c2ccc(S(=O)(=O)N3CCN(c4ccccc4)CC3)o2)n[nH]1	i	44	i	i	i	i
Cc1cc(Nc2cccc(F)c2)nc(-c2ccccc2O)n1	i	12	i	i	i	i
CC(C)(C)c1ccc(C(=O)NCC(=O)OCC(=O)Nc2nc(-c3ccc(F)cc3)cs2)cc1	i	62*	i	i	i	i
Cn1c(=O)c(C(=O)Nc2ncccc2O)c(O)c2ccccc21	i	82*	i	i	i	i
COc1ccc(-c2csc3ncnc(N4CCN(S(=O)(=O)c5ccc(C)cc5)CC4)c23)cc1	-7.5*	nt	i	i	i	i
CCOc1ccc(NC(=O)NCc2ccco2)cc1	i	67*	i	i	i	i
CC(=O)Nc1ccc2c(c1)CCCC2	i	-14	i	i	i	i
O=C(C1CCN(S(=O)(=O)c2c(Cl)cccc2Cl)CC1)N1CCCCCCC1	i	nt	i	i	i	i
O=C(NCc1cccnc1)c1ccc(Cl)c(S(=O)(=O)Nc2ccccc2C(=O)NCc2cccnc2)c1	i	27	i	i	i	i
O=S(=O)(NCCc1ccc(Cl)cc1)c1cccc2cccnc12	i	36	i	i	i	i
CC1(C)CC(=O)C(C=Nc2ccccc2Sc2ccccc2)=C(O)C1	-8.8*	3	i	i	i	i
COc1cccc(C2=CC(c3ccc(OC)c(OC)c3OC)n3nnnc3N2)c1 (stereo not drawn)	i	-31	i	i	i	i
COc1ccc(CC(=O)NNC(=S)Nc2ccc(Br)cc2)cc1	i	98*	i	i	i	i
FC(F)Sc1ccc(NC(=S)NCC2CCCCC2)cc1	i	0	i	i	-5.1*	i
Cc1ccc(C(=O)NC(=S)NNC(=O)COc2ccccc2C)cc1	-8.7*	44	i	i	i	i
SMILES	RGS4 pot	PHOSPHO1 block	RGS4 inh	MrgX1 agonist	MrgX1 antagonist	MrgX1 PAM
CN1CCN(CC#CCn2c3ccccc3c3ccccc32)CC1	-7.1*	-12	i	i	i	i
Cc1c(Cl)cn2c(=O)cc(CN3CCN(c4ccc(F)cc4)CC3)nc2c1Cl	i	24	i	i	i	i
Cc1ccc2ncccc2c1NS(=O)(=O)c1ccccc1	i	98*	i	i	i	i
O=C(CSc1nc(=O)n(CCCN2CCOCC2)c2c1CCCC2)Nc1ccc(F)cc1	i	nt	i	i	i	i
CC(CNC(=O)C1CCCN(S(=O)(=O)N2CCOCC2)C1)c1ccccc1 (stereo not drawn)	i	7	i	i	i	i
CC(C)c1ccc(N(CC(=O)NC2CCCC2)C(=O)CCC(=O)Nc2nccs2)cc1	i	-10	i	i	i	i
CN(C)c1ccc(NC(=O)COC(=O)CCC(=O)c2ccc(F)cc2)cc1	i	100*	i	i	i	i
Cn1cnc2c(NCc3ccco3)ncnc21	i	20	i	i	i	i
O=C(OC(C(=O)NCc1ccco1)c1ccc(Cl)cc1)c1cccs1 (stereo not drawn)	i	20	i	i	i	i
CC(C)CCNC(=O)C(c1ccc(O)cc1)N(C(=O)C1COc2ccccc2O1)c1cccc(O)c1 (stereo not drawn)	i	64*	i	i	i	i
COc1ccc(C(=O)NNc2ccccc2)cc1OC	i	77*	i	i	i	i
CC(C)(C)c1nc(S(=O)(=O)c2ccc(Cl)cc2)c(N2CCOCC2)o1	i	63*	i	i	i	i
O=C(NNS(=O)(=O)c1ccc(F)cc1)C1CCN(Cc2cccc(F)c2)CC1	-7.3*	-13	i	i	i	i
CCc1nnc(NC(=O)CN2C(=O)c3ccccc3C2=O)s1	i	74*	i	i	i	i
C=CCOc1ccc(/C=N/NC(=O)c2cc3c(OC)cc(OC)cc3[nH]2)cc1	-8.1*	-9	i	i	i	i
S=c1[nH]nc(-c2ccc3ccccc3n2)n1-c1cc(Cl)cc(Cl)c1	i	1	i	i	i	i
Cc1ccc2[nH]c(=O)c(C(c3nnnn3Cc3ccccc3)N3CCc4ccccc43)cc2c1 (stereo not drawn)	i	43	i	i	i	i
CCOc1ccc(NS(=O)(=O)c2ccc(C(=O)NCC3(N4CCCCC4)CCCCC3)cc2)cc1	i	3	i	i	-5.6*	i
